Assay results reported in ChEMBL document CHEMBL3286099, “Synthesized quercetin derivatives stimulate melanogenesis in B16 melanoma cells by influencing the expression of melanin biosynthesis proteins MITF and p38 MAPK” (Bioorg Med Chem, 2014).
Activity calls are given as the source filed them. No cut-off for these calls is given here.

What was measured:
B16-F0 [1] = assay: Intracellular melanogenesis-stimulating activity in mouse B16F0 cells at 25 uM after 72 hrs by spectrophotometry relative to control; assay type: functional
Procedure, shortened: (§1)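 Cells were seeded at 5.0 × 10⁴ cells/well, adhered for 24 h, then treated with compound for 72 h. After a PBS wash, cells were lysed in 1 M NaOH at 100 °C for 30 min to solubilize melanin. Lysate absorbance at 405 nm served as the intracellular melanin index, expressed as % of DMSO control. Experiments were done twice.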

B16-F0 [2] = assay: Intracellular melanogenesis-stimulating activity in mouse B16F0 cells at 12.5 uM after 72 hrs by spectrophotometry relative to control; assay type: functional; procedure, shortened: as §1
B16-F0 [3] = assay: Intracellular melanogenesis-stimulating activity in mouse B16F0 cells at 6.25 uM after 72 hrs by spectrophotometry relative to control; assay type: functional; procedure, shortened: as §1
B16-F0 [4] = assay: Extracellular melanogenesis-stimulating activity in mouse B16F0 cells at 25 uM after 72 hrs by spectrophotometry relative to control; assay type: functional
Procedure, shortened: (§2)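 B16-F0 cells in DMEM with 10% FBS were seeded at 5.0 × 10⁴ cells/well and adhered for 24 h. They were treated for 72 h at 200–10 µM or 50–6.25 µM, depending on compound series. Absorbance of the collected culture medium at 510 nm gave extracellular melanin, expressed as % of DMSO-treated control. Experiments were done twice.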

B16-F0 [5] = assay: Extracellular melanogenesis-stimulating activity in mouse B16F0 cells at 12.5 uM after 72 hrs by spectrophotometry relative to control; assay type: functional; procedure, shortened: as §2
B16-F0 [6] = assay: Extracellular melanogenesis-stimulating activity in mouse B16F0 cells at 6.25 uM after 72 hrs by spectrophotometry relative to control; assay type: functional; procedure, shortened: as §2
[7] = Cytotoxicity against mouse B16F0 cells assessed as cell viability at 25 uM after 72 hrs by MTT assay; assay type: cell-based; conditions: read-out: Activity
Procedure, shortened: (§3)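 B16-F0 cells were seeded at 5.0 × 10⁴ cells/well and allowed to adhere for 24 h at 37 °C. They were exposed for 72 h to compound at 200–10 µM or 50–6.25 µM, depending on compound series. MTT (5 mg/mL stock in PBS) was added for 4 h at 37 °C in 5% CO₂, then dissolved in isopropanol/0.04 N HCl and read at 590 nm. Viability is % of DMSO control; experiments were done twice.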

[8] = Cytotoxicity against mouse B16F0 cells assessed as cell viability at 12.5 uM after 72 hrs by MTT assay; assay type: cell-based; conditions: read-out: Activity; procedure, shortened: as §3
[9] = Cytotoxicity against mouse B16F0 cells assessed as cell viability at 6.25 uM after 72 hrs by MTT assay; assay type: cell-based; conditions: read-out: Activity; procedure, shortened: as §3
B16-F0 [10] = assay: Intracellular melanogenesis-stimulating activity in mouse B16F0 cells at 200 uM after 72 hrs by spectrophotometry relative to control; assay type: functional
B16-F0 [11] = assay: Intracellular melanogenesis-stimulating activity in mouse B16F0 cells at 100 uM after 72 hrs by spectrophotometry relative to control; assay type: functional
B16-F0 [12] = assay: Intracellular melanogenesis-stimulating activity in mouse B16F0 cells at 10 uM after 72 hrs by spectrophotometry relative to control; assay type: functional
B16-F0 [13] = assay: Extracellular melanogenesis-stimulating activity in mouse B16F0 cells at 200 uM after 72 hrs by spectrophotometry relative to control; assay type: functional; procedure, shortened: as §2
B16-F0 [14] = assay: Extracellular melanogenesis-stimulating activity in mouse B16F0 cells at 100 uM after 72 hrs by spectrophotometry relative to control; assay type: functional; procedure, shortened: as §2
B16-F0 [15] = assay: Extracellular melanogenesis-stimulating activity in mouse B16F0 cells at 10 uM after 72 hrs by spectrophotometry relative to control; assay type: functional; procedure, shortened: as §2
[16] = Cytotoxicity against mouse B16F0 cells assessed as cell viability at 200 uM after 72 hrs by MTT assay; assay type: cell-based; conditions: read-out: Activity; procedure, shortened: as §3
[17] = Cytotoxicity against mouse B16F0 cells assessed as cell viability at 100 uM after 72 hrs by MTT assay; assay type: cell-based; conditions: read-out: Activity; procedure, shortened: as §3
[18] = Cytotoxicity against mouse B16F0 cells assessed as cell viability at 10 uM after 72 hrs by MTT assay; assay type: cell-based; conditions: read-out: Activity; procedure, shortened: as §3
B16-F0 [19] = assay: Intracellular melanogenesis-stimulating activity in mouse B16F0 cells after 72 hrs by spectrophotometry relative to control; assay type: functional, cell-based; procedure, shortened: as §1
B16-F0 [20] = assay: Intracellular melanogenesis-stimulating activity in mouse B16F0 cells at 50 uM after 72 hrs by spectrophotometry relative to control; assay type: functional; procedure, shortened: as §1
B16-F0 [21] = assay: Extracellular melanogenesis-stimulating activity in mouse B16F0 cells at 50 uM after 72 hrs by spectrophotometry relative to control; assay type: functional; procedure, shortened: as §2
[22] = Cytotoxicity against mouse B16F0 cells assessed as cell viability at 50 uM after 72 hrs by MTT assay; assay type: cell-based; conditions: read-out: Activity; procedure, shortened: as §3
B16-F0 [23] = assay: Induction of melanogenesis-stimulating activity in mouse B16F0 cells assessed as increase in tyrosinase protein expression at 3.1 to 12.5 uM after 72 hrs by Western blotting analysis; assay type: functional, cell-based
Procedure, shortened: (§4)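 B16 cells were treated for 72 h at 0–12.5 µM and lysed in RIPA with protease inhibitors (0 °C, 30 min). Lanes held 10 µg protein on 10% SDS–PAGE, transferred to PVDF and blocked with 2% BSA/TBST at 4 °C overnight. Primaries ran 2 h: MITF 1:1000, tyrosinase, TRP-1 and p-p38 1:200, TRP-2 and p38 1:100. HRP secondary was 1:5000 for 2 h, with ECL densitometry. GAPDH blotted; three independent experiments.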

B16-F0 [24] = assay: Induction of melanogenesis-stimulating activity in mouse B16F0 cells assessed as increase in TRP-1 protein expression at 3.1 to 12.5 uM after 72 hrs by Western blotting analysis; assay type: functional, cell-based; procedure, shortened: as §4
B16-F0 [25] = assay: Induction of melanogenesis-stimulating activity in mouse B16F0 cells assessed as increase in MITF protein expression at 3.1 to 12.5 uM after 72 hrs by Western blotting analysis; assay type: functional, cell-based; procedure, shortened: as §4
B16-F0 [26] = assay: Induction of melanogenesis-stimulating activity in mouse B16F0 cells assessed as increase in p-p38 MAPK level at 3.1 to 12.5 uM after 72 hrs by Western blotting analysis; assay type: functional, cell-based; procedure, shortened: as §4
B16-F0 [27] = assay: Induction of melanogenesis-stimulating activity in mouse B16F0 cells assessed as increase in TRP-2 protein expression at 3.1 to 12.5 uM after 72 hrs by Western blotting analysis; assay type: functional, cell-based; procedure, shortened: as §4

Row | SMILES | Activity (B16-F0 [1]) [%] | Activity (B16-F0 [2]) [%] | Activity (B16-F0 [3]) [%] | Activity (B16-F0 [4]) [%] | Activity (B16-F0 [5]) [%] | Activity (B16-F0 [6]) [%] | viability at 72 h, 25 µM [7] [%] | viability at 72 h, 12.5 µM [8] [%] | viability at 72 h, 6.25 µM [9] [%] | Activity (B16-F0 [10]) [%] | Activity (B16-F0 [11]) [%] | Activity (B16-F0 [12]) [%] | Activity (B16-F0 [13]) [%] | Activity (B16-F0 [14]) [%] | Activity (B16-F0 [15]) [%] | viability at 72 h, 200 µM [16] [%] | viability at 72 h, 100 µM [17] [%] | viability at 72 h, 10 µM [18] [%] | Activity (B16-F0 [19]) | Activity (B16-F0 [20]) [%] | other results
1 | COc1cc(O)c2c(=O)c(OC)c(-c3ccc(O)c(O)c3)oc2c1 | 187.6 | 171.2 | 134 | 265.5 | 304.3 | 222.8 | 54.1 | 60.4 | 80.4 | – | – | – | – | – | – | – | – | – | – | – | –
2 | O=c1c(O[C@@H]2O[C@H](CO)[C@@H](O[C@@H]3O[C@H](CO)[C@@H](O)[C@H](O)[C@H]3O)[C@H](O)[C@H]2O)c(-c2ccc(O)c(O)c2)oc2cc(O)cc(O)c12 | – | – | – | – | – | – | – | – | – | 176 | 126.8 | 102.6 | 85.2 | 91 | 83.3 | 81.1 | 93.2 | 99.6 | Dose-dependent effect | – | –
3 | O=c1c(O[C@@H]2O[C@H](CO)[C@@H](O[C@@H]3O[C@H](CO)[C@@H](O)[C@H](O)[C@H]3O)[C@H](O)[C@H]2O)c(-c2ccc(O[C@@H]3O[C@H](CO)[C@@H](O)[C@H](O)[C@H]3O)c(O)c2)oc2cc(O)cc(O)c12 | – | – | – | – | – | – | – | – | – | 190.5 | 151.5 | 137 | 125.5 | 116 | 99.7 | 74.8 | 86.8 | 90 | Dose-dependent effect | – | –
4 | CC(=O)Oc1c(-c2ccc(O)c(O)c2)oc2cc(O)cc(O)c2c1=O | 114.3 | 99 | – | 102.6 | 87.6 | – | 120 | 110 | – | – | – | – | – | – | – | – | – | – | – | 104.6 | Activity (B16-F0 [21]): 126.6%; viability at 72 h, 50 µM [22]: 110%
5 | CC(=O)OC[C@H]1O[C@@H](Oc2c(-c3ccc(O)c(O)c3)oc3cc(O)cc(O)c3c2=O)[C@H](OC(C)=O)[C@@H](OC(C)=O)[C@@H]1OC(C)=O | 121.4 | 122.4 | – | 101.5 | 89.3 | – | 102 | 114 | – | – | – | – | – | – | – | – | – | – | – | 148.4 | Activity (B16-F0 [21]): 96.1%; viability at 72 h, 50 µM [22]: 104%
6 | COc1c(-c2ccc(O)c(O)c2)oc2cc(O)cc(O)c2c1=O [3-O-METHYLQUERCETIN] | 146.5 | 137 | – | 130.8 | 124.1 | – | 88.1 | 98.2 | – | – | – | – | – | – | – | – | – | – | – | 157.3 | Activity (B16-F0 [21]): 224.9%; viability at 72 h, 50 µM [22]: 74.4%; Activity (B16-F0 [23]): Active; Activity (B16-F0 [24]): Active; Activity (B16-F0 [25]): inactive; Activity (B16-F0 [26]): inactive; Activity (B16-F0 [27]): Active
7 | O=c1c(O[C@@H]2O[C@H](CO)[C@@H](O)[C@H](O)[C@H]2O)c(-c2ccc(O)c(O)c2)oc2cc(O)cc(O)c12 [ISOQUERCETIN] | – | – | – | – | – | – | – | – | – | 206.9 | 157.1 | 116.3 | 86.1 | 85.1 | 91 | 68.4 | 80.9 | 105 | Dose-dependent effect | – | –
8 | COc1cc(O)c2c(=O)c(O)c(-c3ccc(OC)c(O)c3)oc2c1 [OMBUINE] | 100.5 | 106.1 | 110.2 | 100.1 | 98 | 100.5 | 101 | 101 | 99.7 | – | – | – | – | – | – | – | – | – | – | – | –
9 | COc1cc(O)c2c(=O)c(O)c(-c3ccc(O)c(O)c3)oc2c1 [RHAMNETIN] | 75.8 | 87.6 | 102.4 | 114.3 | 105.2 | 105.5 | 91.6 | 99.4 | 92.7 | – | – | – | – | – | – | – | – | – | – | – | –
10 | COc1ccc(-c2oc3cc(O)cc(O)c3c(=O)c2O)cc1O [TAMARIXETIN] | 106.9 | 133.5 | 125.6 | 97.9 | 95.1 | 97.5 | 101 | 103 | 104 | – | – | – | – | – | – | – | – | – | – | – | –
